A short description of data set [1]: Cytotoxicity against African green monkey Vero cells incubated for 5 days by neutral red uptake assay. The class given is toxicity, cell-based. The conditions noted are these: chlorocebus sabaeus, time 5 day; for CC50: vero, 120 h; for CC50 at 120 h: Vero cells. In outline: (§1)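 Vero E6 cells were kept in DMEM with 5% heat-inactivated FBS at 37 °C, 5% CO2, and seeded at 80,000 cells/mL. Neutral red uptake used 40 μg/mL dye for 2–4 h, read at 540 nm. CC50 came from a variable-slope dose-response fit.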

In data set [2] the target is T1, Replicase polyprotein 1ab (Severe acute respiratory syndrome coronavirus 2, UniProt P0DTD1). As to the kind of experiment: Inhibition of MPro of SARS CoV-2 BetaCoV/Wuhan/WIV04/2019 preincubated for 30 mins followed by substrate addition measured for 1 hr by FRET assay.
Data set [3] is described as follows: Cytotoxicity against human Calu-3 cells infected with SARS CoV-2 USA-WA1/2020 clinical isolate assessed as reduction in cell viability incubated for 48 hrs by imaging analysis. The class given is toxicity, cell-based.
Data set [4] in a line: Cytotoxicity against African green monkey Vero cells. The conditions noted are these: chlorocebus sabaeus. The class given is toxicity, cell-based. Put shortly: as §1
Data set [5] deals with T1, Replicase polyprotein 1ab. As to the kind of experiment: Inhibition of SARS-CoV-2 MPro. Put shortly:
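FRET substrate was added to 10 μM final. Fluorescence (ex 360, em 460 nm) was followed 1 h at 30 °C. Initial velocities came from linear regression of the first 15 min, giving % inhibition and IC50.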

Another data set deals with SARS-CoV-2. The data set is described as follows: Antiviral activity against SARS CoV-2 USA-WA1/2020 clinical isolate infected in human Calu-3 cells assessed as reduction in viral infection incubated for 48 hrs by imaging analysis. Format: functional, organism-based. To be noted: Severe acute respiratory syndrome coronavirus 2, USA-WA1/2020, Calu-3, 48 h.
Data set [6] concerns the target T1, Replicase polyprotein 1ab. The data set is described as follows: Inhibition of MPro of SARS CoV-2 BetaCoV/Wuhan/WIV04/2019 incubated for 2 hrs in presence of substrate by FRET assay.

A word on the CC50: it is the concentration giving 50% cytotoxicity. The term IC50 denotes the concentration that inhibits the measured activity by half. Usually EC50 stands for the concentration at which the effect is half-maximal. One may read the Ki as the equilibrium dissociation constant of an inhibitor or competing ligand from its target.

Regarding `C=CS(=O)(=O)N(c1ccc(-c2ccccc2)cc1)[C@@H](C(=O)N[C@@H](C)c1ccccc1)c1cccnc1`, half-maximal cytotoxicity in data set [1] (CC50) was put at 18.4 µM. In data set [2], this compound came in with an IC50 of 0.31 µM. As to `COc1ccc(/C=C(\C#N)C(=O)N(c2ccc(-c3ccccc3)cc2)[C@@H](C(=O)N[C@@H](C)c2ccccc2)c2cccnc2)cc1`, in data set [1], the CC50 was over 100 µM. For the same compound, in data set [3], the CC50 at 48 h is over 100 µM. In data set [1], `C#CC(=O)N(c1ccc(-c2ccccc2)cc1)[C@@H](C(=O)N[C@@H](C)c1ccccc1)c1cccnc1` displayed a CC50 at 120 h of 2.06 µM. In data set [2], `C#CCN(c1ccc(-c2ccccc2)cc1)C(C(=O)N[C@@H](C)c1ccccc1)c1cccnc1` (stereo partly drawn) came in with an IC50 of over 20 µM. The compound `CCC#CC(=O)N(c1ccc(-c2ccccc2)cc1)C(C(=O)N[C@@H](C)c1ccccc1)c1cccnc1` (stereo partly drawn) came in with a CC50 at 120 h in data set [1] of 38.6 µM. For the same compound, in data set [2], the IC50 amounted to 1.65 µM. In the case of `C=C(NC(C)=O)C(=O)N(c1ccc(-c2ccccc2)cc1)C(C(=O)N[C@@H](C)c1ccccc1)c1cccnc1` (stereo partly drawn), in data set [2], the IC50 is over 20 µM. In data set [2], `C[C@H](NC(=O)C(c1cccnc1)N(C(=O)C1(C#N)CCN(C(=O)OC(C)(C)C)CC1)c1ccc(-c2ccccc2)cc1)c1ccccc1` (stereo partly drawn) displayed an IC50 of over 20 µM.

In the case of `C[C@H](NC(=O)C(c1cccnc1)N(C(=O)/C=C/Br)c1ccc(-c2ccccc2)cc1)c1ccccc1` (stereo partly drawn), in data set [2], the IC50 is over 20 µM. Still for that read-out and setting: to `C=C(C(=O)N(c1ccc(-c2ccccc2)cc1)C(C(=O)N[C@@H](C)c1ccccc1)c1cccnc1)c1ccccc1` (stereo partly drawn) belongs over 20 µM.

In data set [1], `C[C@H](NC(=O)[C@H](c1cccnc1)N(C(=O)C#CCCl)c1ccc(-c2ccccc2)cc1)c1ccccc1` displayed a CC50 of 2.2 µM. In data set [2], `C[C@H](NC(=O)[C@H](c1cccnc1)N(C(=O)C#CCC#N)c1ccc(-c2ccccc2)cc1)c1ccccc1` had an IC50 of over 20 µM. On the same count and under the same terms, the result for `C[C@H](NC(=O)C(c1cccnc1)N(C(=O)/C(C#N)=C/C1CC1)c1ccc(-c2ccccc2)cc1)c1ccccc1` (stereo partly drawn) reads over 20 µM.

`C[C@H](NC(=O)C(c1cccnc1)N(C(=O)C(C#N)=C1CCCCC1)c1ccc(-c2ccccc2)cc1)c1ccccc1` (stereo partly drawn) showed a half-maximal inhibitory concentration (IC50) in data set [2] of over 20 µM. On the same count and under the same terms, to `C/C=C(\C)C(=O)N(c1ccc(-c2ccccc2)cc1)C(C(=O)N[C@@H](C)c1ccccc1)c1cccnc1` (stereo partly drawn) belongs over 20 µM. `C#CCC(=O)N(c1ccc(-c2ccccc2)cc1)C(C(=O)N[C@@H](C)c1ccccc1)c1cccnc1` (stereo partly drawn) displayed an IC50 in data set [2] of 4.63 µM.

In turn, `COC(=O)/C=C/C(=O)N(c1ccc(-c2ccccc2)cc1)C(C(=O)N[C@@H](C)c1ccccc1)c1cccnc1` (stereo partly drawn) showed a cytotoxic concentration (CC50) at 120 h in data set [1] of 8.9 µM. Further, in data set [2], the IC50 came to 3.97 µM. Regarding `C=C(Br)C(=O)N(c1ccc(-c2ccccc2)cc1)C(C(=O)N[C@@H](C)c1ccccc1)c1cccnc1` (stereo partly drawn), in data set [1], the CC50 at 120 h is under 3.9 µM. Moreover, half-maximal inhibition in data set [2] (IC50) required 4.26 µM. `C=C(C)C(=O)N(c1ccc(-c2ccccc2)cc1)C(C(=O)N[C@@H](C)c1ccccc1)c1cccnc1` (stereo partly drawn) had an IC50 in data set [2] of over 20 µM. As to `C=C(Cl)C(=O)N(c1ccc(-c2ccccc2)cc1)C(C(=O)N[C@@H](C)c1ccccc1)c1cccnc1` (stereo partly drawn), the CC50 in data set [4] was under 10 µM. As for `C[C@H](NC(=O)C(c1cccnc1)N(C(=O)C#CC(C)(C)O)c1ccc(-c2ccccc2)cc1)c1ccccc1` (stereo partly drawn), the CC50 at 120 h in data set [1] stood at 19.1 µM. Half-maximal inhibition in data set [2] (IC50) required 1.28 µM.

The compound `C[C@H](NC(=O)C(c1cccnc1)N(C(=O)C1=CC(=O)CC1)c1ccc(-c2ccccc2)cc1)c1ccccc1` (stereo partly drawn) displayed an IC50 in data set [2] of over 20 µM. In the case of `C[C@H](NC(=O)C(c1cccnc1)N(C(=O)C#CC1CC1)c1ccc(-c2ccccc2)cc1)c1ccccc1` (stereo partly drawn), the CC50 in data set [1] is 102 µM. In data set [2], this compound showed an IC50 of 0.85 µM. On to `CC(C)C#CC(=O)N(c1ccc(-c2ccccc2)cc1)C(C(=O)N[C@@H](C)c1ccccc1)c1cccnc1` (stereo partly drawn), for which the IC50 in data set [2] is 4.19 µM.

With `CCC(=O)C(=O)N(c1ccc(-c2ccccc2)cc1)C(C(=O)N[C@@H](C)c1ccccc1)c1cccnc1` (stereo partly drawn), the IC50 in data set [2] was 3.81 µM.

`CC(C)=CC(=O)N(c1ccc(-c2ccccc2)cc1)C(C(=O)N[C@@H](C)c1ccccc1)c1cccnc1` (stereo partly drawn) showed an IC50 in data set [2] of over 20 µM. In data set [5], `C=CC(=O)N(c1ccc(-c2ccccc2)cc1)C(C(=O)N[C@@H](C)c1ccccc1)c1cccnc1` (stereo partly drawn) returned an IC50 of over 20 µM.

As for `C[C@H](NC(=O)[C@@H](c1cccnc1)N(C(=O)C#CCC#N)c1ccc(-c2ccccc2)cc1)c1ccccc1`, in the data set on SARS-CoV-2, the EC50 amounted to 2.92 µM. In addition, in data set [1], the CC50 at 120 h is over 100 µM. In addition, in data set [2], inhibition was half-maximal at 0.5 µM (IC50). In addition, the CC50 at 48 h in data set [3] is over 100 µM. Moreover, the Ki in data set [6] came out at 0.345 µM. For the compound `CC#CC(=O)N(c1ccc(-c2ccccc2)cc1)C(C(=O)N[C@@H](C)c1ccccc1)c1cccnc1` (stereo partly drawn), in data set [1], it took 18 µM to reach half-maximal cytotoxicity (CC50 at 120 h). Take `C[C@H](NC(=O)C(c1cccnc1)N(C(=O)/C=C/c1ccco1)c1ccc(-c2ccccc2)cc1)c1ccccc1` (stereo partly drawn): in data set [2], the IC50 stood at 15.4 µM. `C[C@H](NC(=O)C(c1cccnc1)N(C(=O)/C=C\I)c1ccc(-c2ccccc2)cc1)c1ccccc1` (stereo partly drawn) gave an IC50 in data set [2] of over 20 µM. In data set [1], `C#CC(=O)N(c1ccc(-c2ccccc2)cc1)[C@H](C(=O)N[C@@H](C)c1ccccc1)c1cccnc1` showed a CC50 at 120 h of 2.8 µM. As to `C=CS(=O)(=O)N(c1ccc(-c2ccccc2)cc1)[C@H](C(=O)N[C@@H](C)c1ccccc1)c1cccnc1`, in data set [2], 6.49 µM corresponded to half-maximal inhibition (IC50). The same measure, in the same setting: the result for `CC(=O)/C=C/C(=O)N(c1ccc(-c2ccccc2)cc1)C(C(=O)N[C@@H](C)c1ccccc1)c1cccnc1` (stereo partly drawn) reads 17 µM. In turn, `C=C(F)C(=O)N(c1ccc(-c2ccccc2)cc1)C(C(=O)N[C@@H](C)c1ccccc1)c1cccnc1` (stereo partly drawn) registered an IC50 in data set [2] of over 20 µM. For `C[C@H](NC(=O)C(c1cccnc1)N(C(=O)C#CC(C)(C)F)c1ccc(-c2ccccc2)cc1)c1ccccc1` (stereo partly drawn), in data set [2], the IC50 is over 20 µM.

In the case of `C[C@H](NC(=O)C(c1cccnc1)N(C(=O)/C=C/C(=O)O)c1ccc(-c2ccccc2)cc1)c1ccccc1` (stereo partly drawn), in data set [1], the CC50 at 120 h was over 250 µM. Moreover, the midpoint of inhibition in data set [2], the IC50, lay at 12.4 µM. In data set [2], `C[C@H](NC(=O)C(c1cccnc1)N(C(=O)C1(C#N)CC1)c1ccc(-c2ccccc2)cc1)c1ccccc1` (stereo partly drawn) registered an IC50 of over 20 µM.

In data set [2], `C[C@H](NC(=O)C(c1cccnc1)N(C(=O)C(=O)N1CCN(C)CC1)c1ccc(-c2ccccc2)cc1)c1ccccc1` (stereo partly drawn) showed an IC50 of over 20 µM. `C=C(C(=O)N(c1ccc(-c2ccccc2)cc1)C(C(=O)N[C@@H](C)c1ccccc1)c1cccnc1)C(F)(F)F` (stereo partly drawn) showed a CC50 at 120 h in data set [1] of under 3.9 µM. This compound came in with a half-inhibitory concentration (IC50) in data set [2] of 4.36 µM. On to `C[C@H](NC(=O)C(c1cccnc1)N(C(=O)C1=CCCCC1)c1ccc(-c2ccccc2)cc1)c1ccccc1` (stereo partly drawn), for which the IC50 in data set [2] was over 20 µM. Turning to `C[C@H](NC(=O)[C@@H](c1cccnc1)N(C(=O)C#CCCl)c1ccc(-c2ccccc2)cc1)c1ccccc1`, it took 2 µM to reach half-maximal cytotoxicity in data set [1] (CC50).

`C#CCCC(=O)N(c1ccc(-c2ccccc2)cc1)C(C(=O)N[C@@H](C)c1ccccc1)c1cccnc1` (stereo partly drawn) showed an IC50 in data set [2] of over 20 µM. `C[C@H](NC(=O)C(c1cccnc1)N(C(=O)C(F)(F)S(=O)(=O)F)c1ccc(-c2ccccc2)cc1)c1ccccc1` (stereo partly drawn) came in with an IC50 in data set [2] of over 20 µM. The same measure, in the same setting: the result for `CC(C)/C=C(\C#N)C(=O)N(c1ccc(-c2ccccc2)cc1)C(C(=O)N[C@@H](C)c1ccccc1)c1cccnc1` (stereo partly drawn) reads over 20 µM; that for `C[C@H](NC(=O)C(c1cccnc1)N(C(=O)C1(C#N)CCOCC1)c1ccc(-c2ccccc2)cc1)c1ccccc1` (stereo partly drawn), over 20 µM; that for `CO/C=C/C(=O)N(c1ccc(-c2ccccc2)cc1)C(C(=O)N[C@@H](C)c1ccccc1)c1cccnc1` (stereo partly drawn), over 20 µM. In the case of `C[C@H](NC(=O)C(c1cccnc1)N(C(=O)/C=C/Cl)c1ccc(-c2ccccc2)cc1)c1ccccc1` (stereo partly drawn), the IC50 in data set [2] was over 20 µM. As for `CCC(CC)COC(=O)[C@H](C)N[P@](=O)(OC[C@H]1O[C@@](C#N)(c2ccc3c(N)ncnn23)[C@H](O)[C@@H]1O)Oc1ccccc1` [REMDESIVIR], the EC50 with SARS-CoV-2 came to 0.17 µM. This compound also displayed a CC50 at 120 h in data set [1] of over 10 µM. Also, the CC50 at 48 h in data set [3] was over 10 µM.

Source of the values: ChEMBL document CHEMBL5625188, “Exploring diverse reactive warheads for the design of SARS-CoV-2 main protease inhibitors” (Eur J Med Chem, 2023).
